High-throughput results from PubChem.
Only some compounds are listed: those with a hit (about 3.9% of all), similar ones and a draw of the others.
TAAR1 antag = human TAAR1 antagonists, primary screen, Fluo-8 calcium fluorescence, CHO RD-HGA16 cells | 360,000 tested, 1.5% active | inhibition, % at 3 µM | Trace amine-associated receptor 1 (Homo sapiens), Q96RJ0 | antagonist;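 active = inhibition above a per-plate cutoff, the mean inhibition of test compounds on that plate plus 3 SD, cut at about 49% in these data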
Target sequence (Q96RJ0 whole entry, looked up): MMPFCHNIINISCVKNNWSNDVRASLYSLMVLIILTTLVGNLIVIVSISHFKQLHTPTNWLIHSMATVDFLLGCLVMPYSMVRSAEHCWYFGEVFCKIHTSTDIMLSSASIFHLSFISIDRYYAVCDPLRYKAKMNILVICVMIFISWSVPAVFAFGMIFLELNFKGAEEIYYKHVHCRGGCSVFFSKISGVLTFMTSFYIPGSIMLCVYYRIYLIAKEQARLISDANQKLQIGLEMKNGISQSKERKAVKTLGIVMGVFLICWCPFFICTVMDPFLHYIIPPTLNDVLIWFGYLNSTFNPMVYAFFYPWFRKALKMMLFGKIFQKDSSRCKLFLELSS
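Test system: hTAAR1-expressing CHO RD-HGA16 cells, Gα16-coupled; Probe or stimulus: EC80 β-phenethylamine stimulus; Compound dosing: single nominal final test compound concentration of 3 µM; Timing: 140 s kinetic read after compound, 140 s after agonist; Signal: Fluo-8 calcium-sensitive fluorescence; Measure: % inhibition of agonist calcium response; Controls: DMSO and EC80 PEA controls.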
CHO parental Ca = ATP-evoked calcium signal inhibitors, parental CHO, primary screen, counter-screen for OX1R antagonist project, cell-based, fluorescence, Fluo-8 calcium dye | parental CHO-K1, ATP-induced calcium, Fluo-8 fluorescence | inhibition, % at 5.6 µM | 330,000 tested, 0.63% active;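 active = inhibition above that plate's mean sample inhibition plus 3 SD, cut at about 26% in these data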
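material = parental CHO cells | also added = ATP as calcium-mobilizing challenge | dosing = single point at 5.6 µM | detection = intracellular calcium via Fluo-8 no-wash fluorescent dye | read-out = % inhibition | benchmarks = low control ATP plus DMSO, high control DMSO only | repeats = one well per compound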
OX1R antag-1 = OX1R (HCRTR1) antagonists, primary screen, fluorescence, CHO/OX1R cells, Fluo-8 calcium, orexin A; Orexin/Hypocretin receptor type 1 (Homo sapiens), O43613; Fluo-8 calcium fluorescence; inhibition, % at 5 µM; 330,000 tested, 0.43% active;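 active = inhibition above its plate's threshold, mean inhibition of all tested compounds on the plate plus 3 SD, cut at about 37% in these data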
OX1R antag-2 = antagonists of human orexin 1 receptor (OX1R) | 330,000 tested, 1.8% active | AID 485270, 2010 | inhibition, % at 6.6 µM | Orexin/Hypocretin receptor type 1 (Homo sapiens), O43613 | OX1R-expressing cells, FRET antagonist read-out; in the data active = inhibition mostly above about 38%, no sharp cut-off; inactive = mostly below about 40%
TAAR1 ag = human TAAR1 agonists, primary screen, Fluo-8 calcium fluorescence, CHO RD-HGA16 cells | vehicle wells 0%, saturating PEA agonist 100% | AID 624467, 2012 | 360,000 tested, 0.99% active | Trace amine-associated receptor 1 (Homo sapiens), Q96RJ0 | activation, % at 3 µM;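 active = activation above the mean activation of all test compounds in the run plus 3 SD, cut at about 38% in these data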
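System: CHO RD-HGA16 cells carrying human TAAR1 plus Gα16; Incubation: 17-24 h seeding, 75 min 37 °C dye, 30 min RT; Measured by: Fluo-8 fluorescence, 5 s baseline then 140 s kinetic read; Control set: DMSO and PEA EC100; Replication: single well for each compound.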
nonsel antag count = nonselective antagonists in TAAR1 counter-screen cells, counter-screen for hTAAR1 antagonist project, cell-based, fluorescence, calcium; shares compounds with TAAR1 antag; counterscreen cell line, antagonist mode; inhibition, % at 3 µM; 2,400 tested, 77% active; AID 651780, 2012; in the data active = inhibition above about 22%;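 also: CHO-Ga16 host cells stimulated with ATP at an EC80 level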
TAAR1 antag conf = human TAAR1 antagonists, retest of hits, confirmation, cell-based, fluorescence; shares compounds with TAAR1 antag; TAAR1-expressing cells, fluorescence antagonist read-out; inhibition, % at 3 µM; 2,400 tested, 40% active; AID 651785, 2012; in the data active = inhibition above about 49%;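 also: CHO-Ga16 host cells challenged with agonist PEA near its EC80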
Ga16 nonsel ag = calcium activation in Ga16-expressing cells, counter-screen for TAAR1 antagonist project, cell-based, fluorescence; shares compounds with TAAR1 antag; agonist counterscreen; activation, % at 3 µM; 2,400 tested, 18% active; AID 651953, 2012; in the data active = activation above about 12%
TAAR1 ag counter = TAAR1 activation by candidate antagonists – cell-based, fluorescence, counter-screen for TAAR1 antagonist project. hTAAR1 cell line, agonist mode. activation, % at 3 µM. 2,400 tested, 2% active. shares compounds with TAAR1 antag; in the data active = activation above about 37%;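 also: CHO cells stably expressing TAAR1 with calcium dye readout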
Numbers stand for hits; . = inactive; / = no result shown.

SMILES	TAAR1 antag	CHO parental Ca	OX1R antag-1	OX1R antag-2	TAAR1 ag	nonsel antag count	TAAR1 antag conf	Ga16 nonsel ag	TAAR1 ag counter
O=C(CSc1cn(CCNC(=O)c2c(F)cccc2F)c2ccccc12)NCC1CCCO1 (stereo unspecified)	.	.	.	.	.	/	/	/	/
O=C(N/N=C/c1ccc(-c2ccccc2[N+](=O)[O-])o1)c1cccnc1	.	.	.	.	.	/	/	/	/
O=c1[nH]c(=S)[nH]c2c1C(c1cccc(C(F)(F)F)c1)OC(CCc1ccccc1)C2 (stereo unspecified)	.	/	/	/	.	/	/	/	/
CCSc1nnc(-c2ccccc2N=Cc2c(C)[nH]n(-c3ccccc3)c2=O)c(=O)[nH]1	.	.	.	.	.	/	/	/	/
COc1ccc([N+](=O)[O-])cc1NC(=O)C(C)OC(=O)CSC(C)C(=O)Nc1cc(C)on1 (stereo unspecified)	.	.	.	.	.	/	/	/	/
O=C(c1ccco1)N(CCCN1CCOCC1)c1nc(-c2ccc(F)cc2)cs1	56.5	.	.	.	.	.	.	.	.
CC(OC(=O)c1cc(=O)[nH]c2ccccc12)C(=O)N1C(C)CCCC1C (stereo unspecified)	.	.	.	.	.	/	/	/	/
Cc1nn2c(C)c(C(=O)Nc3ccccc3)cnc2c1C#N	53	.	.	.	.	.	.	.	.
CC1(c2nnc(-c3ccc(Cl)cc3)o2)CC(c2c(Cl)cccc2Cl)=NO1 (stereo unspecified)	56.4	.	.	.	.	22.9	.	.	.
Cc1cccc(N/C(N)=N/c2nc(C)c(Cc3ccccc3)c(=O)[nH]2)c1	.	.	.	.	.	/	/	/	/
CCCCCCOc1ccc(NC(=O)CC2C(=O)N(CC)C(=S)N2Cc2ccco2)cc1 (stereo unspecified)	.	.	.	.	.	/	/	/	/
COc1ccc(OC)c(S(=O)(=O)NCc2nc3nc(C)cc(C)n3n2)c1	.	.	.	.	.	/	/	/	/
COc1ccc(S(=O)(=O)N(Cc2cccnc2)Cc2cc3ccccc3[nH]c2=O)cc1	51	.	.	.	.	.	.	.	.
COc1cccc(/C=N/NC(=O)c2cc(C34CC5CC(CC(C5)C3)C4)[nH]n2)c1	57.4	.	.	.	.	22.9	.	.	.
CC(C)(C)[C@@H]1COC(=O)[C@H](Cc2ccc(F)cc2)C/C=C\C[C@H](CC(=O)N(CCO)Cc2ccccc2)C(=O)N1	49.9	.	.	.	.	.	.	.	.
CC(C)(C)N(Cc1ccccc1)C(=O)COC(=O)CSc1ccc([N+](=O)[O-])cc1	67	.	.	.	.	31	.	.	.
C#CCOc1ccccc1CNC1CCN(Cc2ccccc2)CC1	.	.	.	.	.	/	/	/	/
O=C(NCc1ccccc1)C1=C[C@H](c2ccc3c(c2)OCO3)C[C@H](OCc2ccc(CO)cc2)O1	59	.	.	.	.	25	.	.	.
O=C1OC[C@H]2CCCN2C(=O)[C@@H](CC(=O)N(CCO)Cc2ccccc2)C/C=C\C[C@@H]1Cc1ccc(F)cc1	56.5	.	.	.	.	25.2	.	.	.
CCOc1ccc(S(=O)(=O)Nc2cccc(C(=O)N3CCN(c4ccccn4)CC3)c2)cc1	52.5	/	/	/	.	31.4	49.1	15.6	.
O=S(=O)(c1ccccc1Br)N(Cc1ccccc1)CC(O)COCc1ccccc1 (stereo unspecified)	59	.	.	36	.	.	.	.	.
